# Assay results collected from several papers.
# Lines come from different studies, so protocols differ.
Compound,technique,medium,time,pH,temperature,solubility
CCOc1nc2nc(C)cc(Nc3ccc(S(F)(F)(F)(F)F)cc3)n2n1,nephelometry,aqueous buffer,,pH 6.5,,4 to 8 µM
CCCn1nc(C(=O)N2CCCCC2)c2c1CCC(NCc1ccc(N3CCCCC3)cc1)C2 (centres unmarked),,PBS,16 h,pH 7.4,,463 µM
CCCCCCCCN1CCCC1=O,,PBS,48 h,pH 7.4,25 °C,4800 µM
CC(C)Oc1ccc2cc(-c3nn(C(C)(C)C)c(N)c3C(N)=O)cnc2c1,,PBS,,pH 6.5,25 °C,> 100 µM
CCCCCCN1CCCC1=O,,PBS,48 h,pH 7.4,25 °C,79000 µM
COc1cccc(OC)c1-c1nc(C(=O)N[C@@H](CC(C)C)C(=O)O)cn1-c1cccc2ccccc12,,aqueous buffer,,pH 5,,103 µg/mL
CN1CCN(C(=O)C2CCN(c3nccc4[nH]c(-c5ccc(F)c(F)c5)nc34)CC2)CC1,shake flask,aqueous buffer,,pH 6.5,,> 200 µM
COc1cccc2c(NCc3ccccc3)nc(NCc3ccccc3)nc12,,aqueous buffer,,pH 5,,3.2 µg/mL
Cc1ccc(-n2sc(=O)n(Cc3ccc(F)cc3)c2=O)cc1,,aqueous buffer,,,,~200 µM
CC(=O)N1CCN(c2ccc(OCC3COC(Cn4ccnc4)(c4ccc(Cl)cc4Cl)O3)cc2)CC1 (centres unmarked),,PBS,,pH 7.4,,55.6 µM
CN1CCN(CC2CCN(c3nccc4[nH]c(-c5cccc(OC(F)(F)F)c5)nc34)CC2)CC1,shake flask,aqueous buffer,,pH 6.5,,> 200 µM
Cc1cccc(C(=O)Nc2cccc(NC(=O)c3ccccc3)c2)c1,,aqueous buffer,,,,< 0.03 µM
COc1ccnc(CNC(=O)c2cn(Cc3ccc(Cn4ccccc4=O)cc3)nc2C(F)(F)F)c1F,,FaSSIF,4 h,pH 6.5,,20 µg/mL
COCCOCCOCc1n(Cc2ccc3ccccc3n2)c2ccccc2[n+]1Cc1ccc2ccccc2n1.[Cl-],,water,,,,> 40000 µg/mL
Cc1ccc(F)cc1Nc1nc(NCc2ccccc2)c2ccccc2n1,,aqueous buffer,,pH 7.4,,0.04 µg/mL
CC(=O)c1cccc(OCc2cc(C(=O)N(C)[C@@H](C)c3ccccn3)no2)c1,,PBS,,,,96 µM
Nc1cccc(S(=O)(=O)N2CCCN(S(=O)(=O)c3ccc4c(c3)OCCO4)CC2)c1,,aqueous buffer,,,,29 µg/mL
COc1ccc(C2CC(=O)c3c(O)cc(O)cc3O2)cc1O (centres unmarked),shake flask,water,24 h,,25 °C,15.7 µg/mL
Brc1cccc(Nc2nc(NCc3ccccc3)c3ccccc3n2)c1,,aqueous buffer,,pH 5,,0.03 µg/mL
Cl.c1ccc(Cn2c(N3CCNCC3)nc3cc(-c4ccccc4)ccc32)cc1,shake flask,aqueous buffer,20 h,pH 6.5,25 °C,25 µM
c1ccc(CNc2nc(N3CCOc4ccccc43)nc3ccccc23)cc1,,aqueous buffer,,pH 7.4,,0.48 µg/mL
CCCOC(=O)c1ccc(N)cc1,,PBS,,pH 7.4,,749 µg/mL
CCOc1ccc2cc(-c3nn(C4CCCCCC4)c(N)c3C(N)=O)cnc2c1,,PBS,,pH 6.5,25 °C,8.5 µM
CCCCCCCCCCCCCC(=O)Nc1ccc(CP(=O)(O)O)cc1,,water,,,,1000 µg/mL
CNC(=O)c1ccc(N(Cc2ccc(C3CCCCC3)cn2)C(=O)[C@H]2CCN2S(=O)(=O)c2c(F)c(F)c(F)c(F)c2F)cc1O,,simulated intestinal fluid,,,,131 µg/mL
Cc1ccc(Nc2nc(NCc3ccccc3)c3ccccc3n2)cc1F,,aqueous buffer,,pH 6.2,,0.04 µg/mL
CN1CCC(N2CCCN(c3nccc4[nH]c(-c5ccc(F)c(F)c5)nc34)CC2)CC1,shake flask,aqueous buffer,,pH 6.5,,> 200 µM
CCc1ccccc1-n1nc(C)c(C(=O)Nc2ccc3ccccc3n2)c1C,HPLC,PBS,6 h,pH 7.4,,5.9 µg/mL
CCOc1ccc2cc(-c3nn(C4CCCCC4)c(N)c3C(N)=O)ccc2n1,,PBS,,pH 6.5,25 °C,88.9 µM
N=C(N)NCc1ccc(NC(=O)c2ccc(C(=O)Nc3ccc(C4=CCN(C(=N)N)CC4)cc3)cc2)cc1,shake flask,aqueous buffer,,pH 7.4,,171 µg/mL
Cc1cc(Nc2ccc(C(F)(F)F)cc2)n2nc(C3CC3)nc2n1,nephelometry,aqueous buffer,,pH 6.5,,38 to 75 µM
O=C(Nc1ccc(C(F)(F)F)cc1)N1CCC(Cc2cccc(Oc3ccc(C(F)(F)F)cn3)c2)CC1,,water,48 h,,37 °C,0.0016 µM
O=C(Nc1ccc(S(=O)(=O)N2CCC(Cl)CC2)cc1)c1ccc([N+](=O)[O-])o1,,aqueous buffer,,pH 7.4,,9.7 µM
Cl.NC1CCN(c2nc3cc(Cl)ccc3n2Cc2ccccc2)CC1,shake flask,aqueous buffer,20 h,pH 6.5,25 °C,> 150 µM
CCC(F)(F)c1nc2nc(C)cc(Nc3ccc(S(F)(F)(F)(F)F)cc3)n2n1,nephelometry,aqueous buffer,,pH 6.5,,15 to 30 µM
COc1cc(OC)cc(N(CCNC(C)C)c2ccc3ncc(-c4cnn(C)c4)nc3c2)c1,,aqueous buffer,,pH 9.61,,1 µg/mL
Brc1ccccc1CNc1nc(NCc2ccccc2)c2ccccc2n1,,aqueous buffer,,pH 5,,0.21 µg/mL
CC[C@H](C)[C@H](NC(=O)[C@H](CO)NC(=O)[C@H](CCCNC(=N)N)NC(C)=O)C(=O)N[C@H]1CSSC[C@@H](C(=O)N[C@H](C(N)=O)[C@@H](C)O)NC(=O)[C@H](CCCNC(=N)N)NC(=O)[C@H](Cc2c[nH]cn2)NC(=O)[C@H](C)NC(=O)CNC(=O)[C@H](Cc2c[nH]c3ccccc23)NC(=O)[C@H](CC(=O)O)NC(=O)[C@H](CCC(N)=O)NC(=O)[C@H](Cc2c[nH]c3ccccc23)NC(=O)[C@H](C(C)C)NC1=O,,PBS,,pH 7.4,,3690 µg/mL
Cl.Clc1ccc2c(nc(N3CCNCC3)n2Cc2ccccc2)c1Cl,shake flask,aqueous buffer,20 h,pH 6.5,25 °C,70 µM
CC(C(=O)O)c1ccc(-c2ccccc2)c(F)c1 (centres unmarked),,PBS,,pH 7.4,,4490 µg/mL
c1ccc(CNc2nc(N3CCNc4ccccc43)nc3ccccc23)cc1,,aqueous buffer,,pH 7.4,,0.02 µg/mL
CCOC(=O)C1=C(C)NC(C)=C(C(=O)OC)C1c1cccc(Cl)c1Cl (centres unmarked),,FaSSIF,24 h,pH 7.4,37 °C,40 µg/mL
CCC(=O)O[C@]1(C(=O)SCF)[C@H](C)C[C@H]2[C@@H]3C[C@H](F)C4=CC(=O)C=C[C@]4(C)[C@@]3(F)[C@@H](O)C[C@@]21C,,FaSSIF,,,,3.12 µM
O=C(Nc1c2c(cc3c1CCC3)CCC2)NS(=O)(=O)/C=C/c1nccs1,,PBS,24 h,pH 6.8,37 °C,646 µg/mL
COc1cccc(OC)c1-c1nc(C(=O)N[C@@H](CC(C)C)C(=O)O)cn1-c1ccnc2cc(Cl)ccc12,,aqueous buffer,,pH 7.4,,> 52 µg/mL
O=C(CCCCCCC(=O)Nc1ccccc1)NO,HPLC,water,48 h,pH 6,25 °C,160 µg/mL
NCC1CCN(c2nccc3[nH]c(-c4cccc(OC(F)(F)F)c4)nc23)CC1,shake flask,aqueous buffer,,pH 6.5,,> 200 µM
O=C(c1ccccn1)N(Cc1cccs1)C1(C(=O)NC2CCCCC2)CCCCC1,,aqueous buffer,,pH 6.2,,6.6 µg/mL
Cc1nccn1CC1CCc2c(c3ccccc3n2C)C1=O (centres unmarked),,PBS,24 h,pH 7.4,25 °C,93 µM
Brc1ccc2c(c1)nc(N1CCNCC1)n2Cc1ccccc1,shake flask,aqueous buffer,20 h,pH 6.5,25 °C,105 µM
O=C(Nc1cc(F)c(F)c(F)c1)c1ccc(F)c(S(=O)(=O)NCc2cccc(B(O)O)c2)c1,,aqueous buffer,,pH 7.4,,427 µg/mL
Cc1cc(Nc2ccc(Cl)cc2)n2nc(C(C)(F)F)nc2n1,nephelometry,aqueous buffer,,pH 6.5,,77 to 150 µM
COC(=O)[C@H]1[C@H]2C[C@@H]3c4[nH]c5cc(OC)ccc5c4CCN3C[C@H]2C[C@@H](OC(=O)c2cc(OC)c(OC)c(OC)c2)[C@@H]1OC,shake flask,PBS,24 h,pH 6.5,25 °C,< 5 µM
Cc1cc(Nc2ccc(C(F)(F)F)cc2)n2nc(C(C)(F)F)nc2n1,nephelometry,aqueous buffer,,pH 6.5,,70 to 140 µM
COc1ccc(Nc2nc(NCc3ccccc3)c3ccccc3n2)cc1F,,aqueous buffer,,pH 7.4,,0.08 µg/mL
CC(C)(C)n1nc(-c2ccc3nc(OC4CCC4)ccc3c2)c(C(N)=O)c1N,,PBS,,pH 6.5,25 °C,80.6 µM
